# Assay outcomes from PubChem BioAssay.
# MrgX1 antagonist: blocks BAM8-22 activation of human MrgX1 receptor | Q96LB2 | MRGX1-HEK293 calcium flux, Fluo-4, BAM8-22 antagonism; hits give low values | B-score at 10 µM | hit rate 1.3% among 310,000 | AID 588676;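 active = calcium-response B-score plate-corrected more than 3 library SD below zero, starting fluorescence within 5 deviations, no agonist response on first addition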;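 note: peak minus trough fluorescence over baseline after final BAM8-22 challenge near maximal dose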
# Target sequence (Q96LB2 whole entry, looked up): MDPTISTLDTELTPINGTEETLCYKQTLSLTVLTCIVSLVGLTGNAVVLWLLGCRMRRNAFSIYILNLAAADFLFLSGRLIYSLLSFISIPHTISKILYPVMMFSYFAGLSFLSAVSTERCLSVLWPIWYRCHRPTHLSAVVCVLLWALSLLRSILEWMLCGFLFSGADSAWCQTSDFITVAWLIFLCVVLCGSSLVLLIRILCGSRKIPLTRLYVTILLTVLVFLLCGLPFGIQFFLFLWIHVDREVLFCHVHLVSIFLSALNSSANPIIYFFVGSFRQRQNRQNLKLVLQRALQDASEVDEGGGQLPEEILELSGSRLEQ
# RGS4 act: RGS4 potentiation or activation | HEK293 M3R/inducible RGS4, carbachol calcium flux Fluo4; hits give low values | B-score at 10 µM | hit rate 0.92% among 310,000;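 active = B-score of the integrated calcium signal more than 4 SD below the library mean, with starting fluorescence not abnormally high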;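 note: negative B-score means reduced calcium response which marks RGS4 activation or potentiation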
#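 Material: Inducible-RGS4 HEK293 cells carrying M3 receptor; also added: carbachol at ECmax as muscarinic agonist stimulus; incubation: compound preincubation 20 min at room temperature before agonist; signal: Fluo4-AM (2 µM) calcium-flux fluorescence, kinetic read; measure: integrated calcium ratio converted to B score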
# RGS4 inh: human RGS4 inhibition | B-score at 10 µM | HEK293 M3R/RGS4 inducible, Fluo-4 calcium flux; hits give high values; triggered by carbachol at its EC20 | P49798 | hit rate 0.45% among 310,000;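 active = B-score, a plate-corrected calcium signal, over three deviations above library mean, with baseline fluorescence within five deviations of library mean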;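 note: RGS4 expression induced by doxycycline in cells with stable M3 receptor; B-score is computed from the integrated fluorescence ratio over baseline after carbachol; higher B-score means a larger calcium signal and so more RGS4 inhibition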
# Target sequence (P49798 whole entry, looked up): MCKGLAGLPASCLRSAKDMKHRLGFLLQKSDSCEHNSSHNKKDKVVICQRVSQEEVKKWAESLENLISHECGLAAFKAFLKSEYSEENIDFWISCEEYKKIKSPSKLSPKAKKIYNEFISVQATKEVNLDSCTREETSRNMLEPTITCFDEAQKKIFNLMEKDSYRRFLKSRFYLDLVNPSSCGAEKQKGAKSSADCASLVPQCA
# MrgX1 allo act: human MrgX1 positive allosteric modulation, primary screen | MrgX1-HEK293, Fluo-4 calcium flux, FDSS; hits give high values | B-score at 10 µM | hit rate 0.63% among 310,000 | Q96LB2;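 active = plate-corrected calcium response at least 3 library SD above typical, normal starting fluorescence, not activating the receptor alone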;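 note: compound read alongside a low EC10 to EC30 dose of BAM8-22 agonist; peak minus trough fluorescence over baseline measured at the second addition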
# MrgX1 agonist: human MrgX1 receptor agonism, primary screen; hit rate 0.44% among 310,000; Q96LB2; B-score at 10 µM; MrgX1-HEK293 cells, Fluo-4 calcium fluorescence, agonist mode; hits give high values; AID 588627;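 active = calcium response B-score plate-corrected fluorescence ratio at least 3 library SD, with starting fluorescence B-score inside 5 SD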
#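 System – MrgX1-expressing HEK293 cells · Incubation – cells plated overnight, dye loaded 0.5 h 37 °C, 0.5 h room temperature · Technique – kinetic Fluo-4 NW fluorescence of intracellular calcium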
# RGS4 block valid: RGS4 inhibitor validation | shares compounds with RGS4 inh | hit rate 65% among 1,700 | AID 492999 | HEK293 M3R/RGS4, carbachol calcium Fluo-4 fluorescence; carbachol added at its EC20; 0 = buffer wells, 100 = carbachol control | calcium response, % at 10 µM;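 active = duplicate-averaged calcium response above the buffer-only control mean plus 5 SD of those controls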;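 note: integrated fluorescence ratio F max minus min over baseline F0; higher response in RGS4-induced cells means RGS4 inhibition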
# M3R Ca ctr: checks RGS4 inhibitor effects in non-induced HEK293 M3R cells. shares compounds with RGS4 inh. carbachol calcium Fluo-4; submaximal (EC20) carbachol stimulus; buffer wells 0%, carbachol control wells 100%. activity (percent), % at 10 µM. hit rate 20% among 1,900. AID 493000; call rule not given here;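 note: RGS4 induction absent so cells express M3R without RGS4; higher means more calcium signal and flags a non-specific hit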
# RGS4 inh ctr2: signal in non-induced cells without carbachol, RGS4 inhibitor counter-screen; shares compounds with RGS4 inh; HEK293 M3R/RGS4 non-induced, Fluo-4 calcium, no carbachol; normalised: buffer wells 0%, carbachol wells 100%; calcium response (agonist-mode artifact), % at 10 µM; hit rate 22% among 1,900; AID 493001;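 active = duplicate-averaged calcium rise in uninduced cells above buffer wells' mean plus 5 SD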
# * marks the source's active call; other numbers are inactive results; i = inactive; · = no result shown. The list is not random: actives were taken first. Their share in the collection is about 3.5%.
SMILES,MrgX1 antagonist,RGS4 act,RGS4 inh,MrgX1 allo act,MrgX1 agonist,RGS4 block valid,M3R Ca ctr,RGS4 inh ctr2
COc1cc(OC)cc(-c2nc3ccccc3c(=O)n2OC(=O)c2ccc(C)c(C)c2)c1,i,i,i,i,i,·,·,·
CCOC(=O)[C@@H]1[C@H]2COc3ccccc3[C@H]2N2C(=O)N(c3ccc(C(F)(F)F)cc3)C(=O)[C@]12C,i,i,i,i,i,i,i,i
CCOC(=O)C1CCN(C(C(=O)NC2CCCC2)c2ccc(C)cc2)CC1 (configuration not stated),i,i,5.31*,i,i,21.0%*,i,i
O=C(CC1C(=O)NCCN1C(=O)Nc1ccc(Cl)cc1)Nc1ccc(F)cc1 (configuration not stated),i,i,5.56*,i,i,23.0%*,37.0%*,12.0%*
O=C(NCCc1cccc(C(F)(F)F)c1)C1CCC(=O)N(C2CC2)C1 (configuration not stated),i,i,i,i,i,·,·,·
COc1ccc(CC(=O)NC(C)(C)C)cc1S(=O)(=O)N1CCOCC1,i,i,i,i,i,·,·,·
COCCCNC(=O)c1ccccc1N(Cc1ccccc1)S(=O)(=O)c1ccccc1,i,i,i,i,i,·,·,·
CC1(C)CC(=O)C2=C(C1)OC1=C(C(=O)CC(C)(C)C1)C2c1cc([N+](=O)[O-])cc([N+](=O)[O-])c1O,i,i,i,i,i,·,·,·
CCNc1nc(NCC)n2c(SCC(=O)Nc3ccccc3[N+](=O)[O-])nnc2n1,i,i,i,i,i,·,·,·
CC(C)(C)Sc1ccc(/C=N/O)cc1[N+](=O)[O-],i,i,6.81*,i,i,10.0%*,i,i
O=C(Nc1ccc(S(=O)(=O)Nc2cnc3ccccc3n2)cc1)c1ccc(Cl)c([N+](=O)[O-])c1,i,i,8.94*,17.2*,i,14.0%*,55.5%*,i
O=C(Nc1ccc(Br)cc1)c1cccc(S(=O)(=O)Nc2cnc3ccccc3c2)c1,i,i,5.89*,i,i,16.0%*,i,i
CCCSc1cc(NCCOC(C)=O)c([N+](=O)[O-])c2nonc12,i,i,i,i,i,·,·,·
CC(NC(=O)COC(=O)CCc1nc(=O)c2ccccc2n1C)c1ccccc1 (configuration not stated),i,i,i,i,i,·,·,·
CC1=CC(C)(C)N2C(=O)C3(C(C#N)=C(N)Oc4cc(O)ccc43)c3c(C)c(C)cc1c32 (configuration not stated),i,i,5.94*,i,i,29.0%*,i,i
Cc1[nH]c(=O)[nH]c(=O)c1S(=O)(=O)Nc1ccc(F)c([N+](=O)[O-])c1,i,i,i,i,i,·,·,·
O=C1CCCC(O)=C1Sc1ccccc1C(=O)O,i,i,i,i,i,·,·,·
COc1ccc(C(=O)NCCN2C(=O)S/C(=C\c3cccnc3)C2=O)cc1[N+](=O)[O-],i,i,i,i,i,i,i,i
O=C(CC1Nc2ccccc2NC1=O)Nc1cc(Cl)cc(Cl)c1 (configuration not stated),i,i,14.6*,i,i,24.0%*,i,18.5%*
COc1ccccc1CCNC(=O)c1cccc(S(=O)(=O)NCc2ccccc2)c1,i,i,i,i,i,·,·,·
COc1cc(/C=C2\COC/C(=C\c3cc(OC)c(OC)c(OC)c3)C2=O)cc(OC)c1OC,·,i,6.4*,·,·,20.5%*,i,i
CCOC(=O)c1cnc(SC)nc1Oc1cccc(NC(=O)c2ccc(Cl)cc2)c1,i,i,i,i,i,·,·,·
Cc1nc2ccc3nc(NC(=O)c4ccc5c(c4)OCCO5)sc3c2s1,i,i,i,i,i,·,·,·
O=C(CN1C(=O)NC2(CCc3ccccc32)C1=O)c1ccc(F)c(F)c1 (configuration not stated),i,i,i,i,i,·,·,·
Oc1c(-c2cc(-c3ccco3)[nH]n2)ccc2ccccc12,i,i,12.2*,i,i,30.5%*,31.0%*,i
SMILES,MrgX1 antagonist,RGS4 act,RGS4 inh,MrgX1 allo act,MrgX1 agonist,RGS4 block valid,M3R Ca ctr,RGS4 inh ctr2
Cc1ccc(S(C)(=O)=N/C=C2\C(=O)c3sccc3N(C)S2(=O)=O)cc1 (configuration not stated),i,i,6.42*,i,i,7.5%*,i,i
O=C1CCCC(O)=C1C(C#Cc1ccccc1)C1=C(O)CCCC1=O,i,i,6.69*,i,26.9*,50.5%*,i,11.0%*
CC(C)(C)OC1NS(=O)(=O)OCC1NCOC(Cl)(Cl)Cl (configuration not stated),i,i,19.2*,i,i,26.0%*,39.5%*,22.5%*
CCN(CC)C(=O)N1c2ccccc2Sc2ccccc21,i,i,i,i,i,·,·,·
CCOC(=O)C1CCN(S(=O)(=O)c2c(Cl)ccc3nonc23)CC1,i,i,i,i,i,·,·,·
Cc1ccc(/C=N/N2CCN(Cc3ccc(C)cc3)CC2)cc1,i,i,i,i,i,i,i,i
CCOC(=O)[C@@H]1[C@H]2COc3ccccc3[C@@H]2N2C(=O)N(c3ccc(Cl)cc3)C(=O)[C@]12C,i,i,i,i,i,i,i,i
Cc1[nH]n(-c2c(Cl)cc(Cl)cc2Cl)c(=O)c1C=Nc1ccc(S(=O)(=O)N2CCOCC2)cc1,i,i,i,i,i,i,i,i
O=C(C[n+]1ccccc1)Nc1ccccc1C(=O)O,i,i,i,i,i,·,·,·
Cc1ccc(NC(=O)c2nc[nH]c2C(=O)N[C@@H](C)c2ccccc2)cc1,i,i,5.65*,i,i,29.0%*,i,i
CCOc1ccc(CC(=O)Nc2c3c(nn2C(C)(C)C)CS(=O)(=O)C3)cc1,i,i,i,i,i,·,·,·
COc1cc(/C=C2\NC(=S)N(C)C2=O)ccc1O,i,i,i,i,i,·,·,·
O=C(COC(=O)c1ccccc1N1C(=O)C2C3CCC(C3)C2C1=O)c1ccccc1 (configuration not stated),i,i,i,i,i,·,·,·
c1coc(C2=Nc3cccc4cccc(c34)N2)c1,i,i,12.7*,i,i,29.5%*,i,i
